Measured values as given in ChEMBL document CHEMBL1240350, “In vitro activity of CEM-101 against Streptococcus pneumoniae and Streptococcus pyogenes with defined macrolide resistance mechanisms” (Antimicrob Agents Chemother, 2010).
≈ marks a conversion by molar mass, not a printed value.

Columns and labels:
Streptococcus pyogenes [1] = test: Antibacterial activity against Streptococcus pyogenes harboring mef(A) gene after overnight incubation by agar dilution method; assay type: functional
Summary of the method: (§1)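 Clinical isolates collected 1998–2008, with macrolide-resistance genes confirmed by PCR. MICs by agar dilution on Mueller-Hinton agar with 5% sheep blood. Inoculum 10^4 CFU/spot, incubated overnight at 35°C in ambient air. S. pneumoniae ATCC 49619 was the quality-control strain in every run.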

Streptococcus pyogenes [2] = test: Antibacterial activity against macrolide-resistant Streptococcus pyogenes harboring erm(B) gene after overnight incubation by agar dilution method; assay type: functional
Summary of the method: (§2)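 Agar dilution MICs on Mueller-Hinton agar with 5% sheep blood. Inoculum 10^4 CFU/spot, incubated overnight at 35°C in ambient air. Clinical S. pneumoniae or group A streptococcal isolates; resistance genotypes (erm(B), erm(A), mef(A)/mef(E)) were assigned by PCR. S. pneumoniae ATCC 49619 served as QC strain in each run. Range, MIC50 and MIC90 reported per phenotype group.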

Streptococcus pyogenes [3] = test: Antibacterial activity against macrolide-resistant Streptococcus pyogenes 2011 harboring mef(A) gene after overnight incubation by agar dilution method
Streptococcus pyogenes [4] = test: Antibacterial activity against macrolide-resistant Streptococcus pyogenes 2094 harboring erm(A) gene after 6 passages and 10 compound-free subculturing by retest method
Streptococcus pneumoniae [5] = test: Antibacterial activity against macrolide-resistant Streptococcus pneumoniae 24 harboring erm(B) gene after 14 passages and 10 compound-free subculturing by retest method; assay type: functional; conditions: Streptococcus pneumoniae, 24; read-out: MIC
Summary of the method: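 Multistep selection by daily serial passage in subinhibitory drug concentrations. Medium was cation-adjusted Mueller-Hinton broth plus 5% lysed horse blood. Each day the next inoculum came from the tube 1–2 dilutions below the MIC whose turbidity matched the growth control, for up to 50 days. Clone MICs by CLSI macrodilution; identity to the parent confirmed by SmaI PFGE.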

Streptococcus pyogenes [6] = test: Antibacterial activity against Streptococcus pyogenes harboring mutation in L4 ribosomal protein after overnight incubation by agar dilution method; assay type: functional; summary of the method: as §1
Streptococcus pneumoniae [7] = test: Antibacterial activity against macrolide-susceptible Streptococcus pneumoniae 7127 harboring S20N mutation in L4 ribosomal protein and A105V mutation in L22 ribosomal protein after 29 passages and 10 compound-free subculturing by retest method; assay type: functional
Streptococcus pyogenes [8] = test: Antibacterial activity against macrolide-resistant Streptococcus pyogenes 237 harboring mutation in L4 ribosomal protein after overnight incubation by agar dilution method
Streptococcus pyogenes [9] = test: Antibacterial activity against macrolide-resistant Streptococcus pyogenes 2094 harboring erm(A) gene after 22 passages and 10 compound-free subculturing by retest method
Streptococcus pneumoniae [10] = test: Antibacterial activity against penicillin-intermediate Streptococcus pneumoniae after overnight incubation by agar dilution method; assay type: functional
Summary of the method: (§3)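 Agar dilution on Mueller-Hinton agar supplemented with 5% sheep blood, inoculum 10^4 CFU/spot, read after overnight incubation at 35°C in ambient air. Clinical isolates with defined genotypes; S. pneumoniae ATCC 49619 quality control strain included in each run. MIC50/MIC90 are MICs inhibiting 50% and 90% of isolates.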

Streptococcus pyogenes [11] = test: Antibacterial activity against macrolide-susceptible Streptococcus pyogenes after overnight incubation by agar dilution method; assay type: functional; summary of the method: as §3
Streptococcus pneumoniae [12] = test: Antibacterial activity against macrolide-resistant Streptococcus pneumoniae harboring erm(B) and mef(A) gene after overnight incubation by agar dilution method; assay type: functional; summary of the method: as §2
Streptococcus pneumoniae [13] = test: Antibacterial activity against macrolide-susceptible Streptococcus pneumoniae after overnight incubation by agar dilution method; assay type: functional; summary of the method: as §2
Streptococcus pneumoniae [14] = test: Antibacterial activity against macrolide-susceptible Streptococcus pneumoniae 1077 after 43 passages and 10 compound-free subculturing by retest method; assay type: functional
Streptococcus pneumoniae [15] = test: Antibacterial activity against macrolide-resistant Streptococcus pneumoniae 3009 harboring mutation in 23S rRNA after 25 passages and 10 compound-free subculturing by retest method; assay type: functional
Streptococcus pyogenes [16] = test: Antibacterial activity against macrolide-resistant Streptococcus pyogenes 237 harboring mutation in L4 ribosomal protein after 50 passages following overnight incubation by agar dilution method
Streptococcus pneumoniae [17] = test: Antibacterial activity against macrolide-resistant Streptococcus pneumoniae 3009 harboring mutation in 23S rRNA after overnight incubation by agar dilution method; assay type: functional
Streptococcus pyogenes [18] = test: Antibacterial activity against macrolide-resistant Streptococcus pyogenes harboring erm(A) gene after overnight incubation by agar dilution method; assay type: functional; summary of the method: as §2
Streptococcus pyogenes [19] = test: Antibacterial activity against macrolide-resistant Streptococcus pyogenes 2094 harboring erm(A) gene after 34 passages and 10 compound-free subculturing by retest method
Streptococcus pyogenes [20] = test: Antibacterial activity against macrolide-resistant Streptococcus pyogenes 2094 harboring erm(A) gene after 43 passages and 10 compound-free subculturing by retest method
Streptococcus pneumoniae [21] = test: Antibacterial activity against quinolone-resistant Streptococcus pneumoniae after overnight incubation by agar dilution method; assay type: functional
Summary of the method: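 Agar dilution on Mueller-Hinton agar supplemented with 5% sheep blood. Inoculum 10^4 CFU/spot, incubated overnight at 35°C in ambient air. Test strains were clinical pneumococcal isolates. S. pneumoniae ATCC 49619 was included as the quality control strain in each run. MIC range, MIC50 and MIC90 were reported for each susceptibility category.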

Streptococcus pyogenes [22] = test: Antibacterial activity against Streptococcus pyogenes harboring erm(B) gene after overnight incubation by agar dilution method; assay type: functional; summary of the method: as §1
Streptococcus pneumoniae [23] = test: Antibacterial activity against macrolide-resistant Streptococcus pneumoniae 2686 harboring mutation in L4 ribosomal protein after overnight incubation by agar dilution method; assay type: functional
Streptococcus pneumoniae [24] = test: Antibacterial activity against Streptococcus pneumoniae harboring mutation in L4 ribosomal protein after overnight incubation by agar dilution method; assay type: functional; summary of the method: as §1
Streptococcus pneumoniae [25] = test: Antibacterial activity against macrolide-susceptible Streptococcus pneumoniae 7127 harboring S20N mutation in L4 ribosomal protein and A105V mutation in L22 ribosomal protein after 43 passages and 10 compound-free subculturing by retest method; assay type: functional
Streptococcus pneumoniae [26] = test: Antibacterial activity against macrolide-resistant Streptococcus pneumoniae harboring mef(A) gene after overnight incubation by agar dilution method; assay type: functional; summary of the method: as §2
Streptococcus pyogenes [27] = test: Antibacterial activity against macrolide-resistant Streptococcus pyogenes 2368 harboring erm(B) gene after 18 passages and 10 compound-free subculturing by retest method
Streptococcus pyogenes [28] = test: Antibacterial activity against macrolide-resistant Streptococcus pyogenes 2368 harboring erm(B) gene after 6 passages and 10 compound-free subculturing by retest method
Streptococcus pneumoniae [29] = test: Antibacterial activity against Streptococcus pneumoniae harboring erm(A) gene after overnight incubation by agar dilution method; assay type: functional; summary of the method: as §1
Streptococcus pneumoniae [30] = test: Antibacterial activity against macrolide-susceptible Streptococcus pneumoniae 7127 harboring S20N mutation in L4 ribosomal protein and A105V mutation in L22 ribosomal protein after overnight incubation by agar dilution method; assay type: functional
Streptococcus pneumoniae [31] = test: Antibacterial activity against macrolide-resistant Streptococcus pneumoniae 2686 harboring mutation in L4 ribosomal protein after 14 passages and 10 compound-free subculturing by retest method; assay type: functional

| SMILES | MIC50 (Streptococcus pyogenes [1]) [µg/mL] | MIC90 (Streptococcus pyogenes [1]) [µg/mL] | MIC50 (Streptococcus pyogenes [2]) [µg/mL] | MIC90 (Streptococcus pyogenes [2]) [µg/mL] | MIC (Streptococcus pyogenes [3]) [µg/mL] | MIC (Streptococcus pyogenes [4]) [µg/mL] | MIC (Streptococcus pneumoniae [5]) [µg/mL] | MIC (Streptococcus pyogenes [6]) [µg/mL] | MIC (Streptococcus pneumoniae [7]) [µg/mL] | MIC (Streptococcus pyogenes [8]) [µg/mL] | MIC (Streptococcus pyogenes [9]) [µg/mL] | MIC50 (Streptococcus pneumoniae [10]) [µg/mL] | MIC90 (Streptococcus pneumoniae [10]) [µg/mL] | MIC50 (Streptococcus pyogenes [11]) [µg/mL] | MIC90 (Streptococcus pyogenes [11]) [µg/mL] | MIC50 (Streptococcus pneumoniae [12]) [µg/mL] | MIC50 (Streptococcus pneumoniae [13]) [µg/mL] | MIC90 (Streptococcus pneumoniae [13]) [µg/mL] | MIC (Streptococcus pneumoniae [14]) [µg/mL] | MIC (Streptococcus pneumoniae [15]) [µg/mL] | further results |
| --- | --- | --- | --- | --- | --- | --- | --- | --- | --- | --- | --- | --- | --- | --- | --- | --- | --- | --- | --- | --- | --- |
| CC[C@H]1OC(=O)[C@H](C)[C@@H](O[C@H]2C[C@@](C)(OC)[C@@H](O)[C@H](C)O2)[C@H](C)[C@@H](O[C@@H]2O[C@H](C)C[C@H](N(C)C)[C@H]2O)[C@](C)(OC)C[C@@H](C)C(=O)[C@H](C)[C@@H](O)[C@]1(C)O [CLARITHROMYCIN] | 4 (≈ 5.35 µM) | 8 (≈ 10.7 µM) | > 64 | > 64 | 4 (≈ 5.35 µM) | > 64 | > 64 | 1 (≈ 1.34 µM) | 0.5 (≈ 0.668 µM) | 0.25 (≈ 0.334 µM) | 8 (≈ 10.7 µM) | 16 (≈ 21.4 µM) | > 64 | 0.03 (≈ 0.0401 µM) | 0.06 (≈ 0.0802 µM) | > 64 | 0.03 (≈ 0.0401 µM) | 0.06 (≈ 0.0802 µM) | 0.06 (≈ 0.0802 µM) | 64 (≈ 85.6 µM) | MIC (Streptococcus pyogenes [16]): 1 µg/mL (≈ 1.34 µM); MIC (Streptococcus pneumoniae [17]): 16 µg/mL (≈ 21.4 µM); MIC50 (Streptococcus pyogenes [18]): 2 µg/mL (≈ 2.67 µM); MIC90 (Streptococcus pyogenes [18]): > 64 µg/mL; MIC (Streptococcus pyogenes [19]): 1 µg/mL (≈ 1.34 µM); MIC (Streptococcus pyogenes [20]): 8 µg/mL (≈ 10.7 µM); MIC50 (Streptococcus pneumoniae [21]): 0.03 µg/mL (≈ 0.0401 µM); MIC50 (Streptococcus pyogenes [22]): > 64 µg/mL; MIC90 (Streptococcus pyogenes [22]): > 64 µg/mL; MIC (Streptococcus pneumoniae [23]): 8 µg/mL (≈ 10.7 µM); MIC50 (Streptococcus pneumoniae [24]): 16 µg/mL (≈ 21.4 µM); MIC90 (Streptococcus pneumoniae [24]): 32 µg/mL (≈ 42.8 µM); MIC (Streptococcus pneumoniae [25]): 0.016 µg/mL (≈ 0.0214 µM); MIC50 (Streptococcus pneumoniae [26]): 2 µg/mL (≈ 2.67 µM); MIC90 (Streptococcus pneumoniae [26]): 4 µg/mL (≈ 5.35 µM); MIC (Streptococcus pyogenes [27]): > 64 µg/mL; MIC (Streptococcus pyogenes [28]): > 64 µg/mL; MIC (Streptococcus pneumoniae [29]): 0.25 µg/mL (≈ 0.334 µM); MIC (Streptococcus pneumoniae [30]): 0.03 µg/mL (≈ 0.0401 µM); MIC (Streptococcus pneumoniae [31]): > 64 µg/mL |
| CCC[C@@H]1C[C@@H](C(=O)N[C@@H]([C@H]2O[C@H](SC)[C@H](O)[C@@H](O)[C@H]2O)[C@H](C)Cl)N(C)C1 [CLINDAMYCIN] | 0.06 (≈ 0.141 µM) | 0.125 (≈ 0.294 µM) | > 64 | > 64 | 0.06 (≈ 0.141 µM) | 0.06 (≈ 0.141 µM) | > 64 | 0.06 (≈ 0.141 µM) | 0.06 (≈ 0.141 µM) | 0.06 (≈ 0.141 µM) | > 64 | 0.125 (≈ 0.294 µM) | > 64 | 0.06 (≈ 0.141 µM) | 0.06 (≈ 0.141 µM) | 0.06 (≈ 0.141 µM) | 0.03 (≈ 0.0706 µM) | 0.06 (≈ 0.141 µM) | 0.03 (≈ 0.0706 µM) | 1 (≈ 2.35 µM) | MIC (Streptococcus pneumoniae [17]): 1 µg/mL (≈ 2.35 µM); MIC50 (Streptococcus pyogenes [18]): 0.125 µg/mL (≈ 0.294 µM); MIC90 (Streptococcus pyogenes [18]): 0.25 µg/mL (≈ 0.588 µM); MIC (Streptococcus pyogenes [19]): > 64 µg/mL; MIC (Streptococcus pyogenes [20]): 0.06 µg/mL (≈ 0.141 µM); MIC50 (Streptococcus pneumoniae [21]): 0.03 µg/mL (≈ 0.0706 µM); MIC90 (Streptococcus pneumoniae [21]): 64 µg/mL (≈ 151 µM); MIC50 (Streptococcus pyogenes [22]): > 64 µg/mL; MIC90 (Streptococcus pyogenes [22]): > 64 µg/mL; MIC (Streptococcus pneumoniae [23]): 0.03 µg/mL (≈ 0.0706 µM); MIC50 (Streptococcus pneumoniae [24]): 0.06 µg/mL (≈ 0.141 µM); MIC90 (Streptococcus pneumoniae [24]): 0.125 µg/mL (≈ 0.294 µM); MIC (Streptococcus pneumoniae [25]): 0.25 µg/mL (≈ 0.588 µM); MIC50 (Streptococcus pneumoniae [26]): 0.06 µg/mL (≈ 0.141 µM); MIC90 (Streptococcus pneumoniae [26]): 0.06 µg/mL (≈ 0.141 µM); MIC (Streptococcus pyogenes [27]): > 64 µg/mL; MIC (Streptococcus pyogenes [28]): > 64 µg/mL; MIC (Streptococcus pneumoniae [29]): 0.125 µg/mL (≈ 0.294 µM); MIC (Streptococcus pneumoniae [30]): 0.03 µg/mL (≈ 0.0706 µM); MIC (Streptococcus pneumoniae [31]): 0.03 µg/mL (≈ 0.0706 µM) |
